Laboratory results: article PMC4543588 (European journal of medicinal chemistry, 2015)
Ends that are not written are not given here.

Experiments:
human NMU2 = human NMU2 (Homo sapiens, UniProt Q9GZQ4); assay: cellular calcium signaling assay, HEK293 cells expressing recombinant human NMU2; type: cell-based
How it was run: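 HEK293 cells stably expressing human NMU2 were grown to ~90% confluence on poly-D-lysine, loaded 45 min at 37 °C with 2 μM fluo-4-AM in Krebs'-HEPES-BSA (pH 7.4), then equilibrated 5 min. After ligand addition, fluorescence (ex 485/em 520 nm) was read at 0.5 s intervals. Maximal [Ca2+]i change was fitted by four-parameter logistic for EC50. Emax given as % hNmU Emax; mean ± SEM, n≥4.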

human NMU1 = biological target: T1, human NMU1 (Homo sapiens, UniProt Q9HB89); assay: cellular calcium signaling assay, HEK293 cells expressing recombinant human NMU1; type: cell-based
T1 sequence (Q9HB89 1-426): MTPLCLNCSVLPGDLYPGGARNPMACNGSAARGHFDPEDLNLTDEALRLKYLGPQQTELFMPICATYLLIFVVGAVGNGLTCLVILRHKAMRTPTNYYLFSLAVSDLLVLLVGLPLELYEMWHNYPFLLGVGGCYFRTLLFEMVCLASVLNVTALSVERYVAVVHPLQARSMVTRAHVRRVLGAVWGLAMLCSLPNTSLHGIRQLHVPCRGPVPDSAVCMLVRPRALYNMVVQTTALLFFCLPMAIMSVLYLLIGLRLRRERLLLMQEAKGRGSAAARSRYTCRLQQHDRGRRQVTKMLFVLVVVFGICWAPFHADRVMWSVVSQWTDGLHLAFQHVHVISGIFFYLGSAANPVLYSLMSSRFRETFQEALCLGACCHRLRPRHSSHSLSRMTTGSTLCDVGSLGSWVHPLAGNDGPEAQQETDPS
How it was run: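 HEK293 cells stably expressing human NMU1, grown to ~90% confluence on poly-D-lysine, loaded 45 min at 37 °C with 2 μM fluo-4-AM in Krebs'-HEPES/0.1% BSA (pH 7.4), then equilibrated 5 min. Ligand added; fluorescence (ex 485/em 520 nm) read every 0.5 s. […] Four-parameter logistic fit gave EC50; Emax as % hNmU; n≥4.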

[1] = s.c. injection ref 39; cited from earlier work
[2] = cited from earlier work
water solubility = type: physicochemical
[3] = body distribution analysis in chronically treated DIO mice; type: in vivo, mouse; conditions: 2.2 mg/kg every 2 days for 28 days
How it was run: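 Male DIO C57BL/6 mice were given test compound chronically at 2.2 mg/kg (1603 nmoles/kg) every 2 days for 28 days, then killed. Organs and tissues were harvested, weighed and homogenised in 4 volumes of DMSO/ACN (1:1) with 0.1% TFA, then spun 10 min at 13000 rpm. Supernatants were analysed by triple-quadrupole LC/MS with a methylated analog as internal standard.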

[4] = system: lysophosphatidic acid (LPA); assay: LPA levels in plasma of chronically treated DIO mice; type: in vivo, mouse; conditions: 1603 nmoles/kg; every 2 or 4 (NM4A) or 7 days (NM4-C16) for 21 days
How it was run: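 Ad libitum-fed male DIO C57BL/6 mice on a 60% kcal-fat diet (n=8/group) received s.c. vehicle or test compound in a phospholipid-based delivery system, 30 min before dark onset. Dosing was 1603 nmoles/kg every 2 or 4 days (2.2 mg/kg) or every 7 days (2.6 mg/kg) for 21 days. Plasma (100 μL) underwent solid-phase extraction and drying at 30–37 °C, then methanol reconstitution. 18:1, 18:2 and 20:4 LPA were quantified by LC-ESI-MS/MS.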

human NMU2, sequence (Q9GZQ4 whole entry): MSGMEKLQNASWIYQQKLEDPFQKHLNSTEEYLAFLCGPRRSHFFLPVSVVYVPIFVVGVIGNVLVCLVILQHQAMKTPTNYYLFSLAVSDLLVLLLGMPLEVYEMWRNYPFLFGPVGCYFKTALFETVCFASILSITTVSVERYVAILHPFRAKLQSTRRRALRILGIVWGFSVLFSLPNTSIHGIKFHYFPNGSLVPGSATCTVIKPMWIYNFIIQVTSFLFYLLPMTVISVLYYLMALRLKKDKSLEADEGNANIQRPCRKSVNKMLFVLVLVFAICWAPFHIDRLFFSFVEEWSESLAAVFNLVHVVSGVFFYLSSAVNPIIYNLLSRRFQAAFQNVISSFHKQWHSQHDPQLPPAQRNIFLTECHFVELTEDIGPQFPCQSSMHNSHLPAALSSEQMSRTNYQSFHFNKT

Compound: Pal-Aib -FL- Phe-N^MeR- Pro-R-N^MeN [NM34]
- NMU2 Emax at 10 μM as % hNmU Emax (human NMU2): 18.4±3.2 % hNmU Emax
- NMU1 Emax at 10 μM as % hNmU Emax (human NMU1): 19.6±3.2 % hNmU Emax

Compound: X(C-Ahx -FL- Phe -Arg- Pro-R-Asn-Ahx-C) [NM11]
- NMU2 Emax at 10 μM as % hNmU Emax (human NMU2): 60.6±11.6 % hNmU Emax
- NMU1 Emax at 10 μM as % hNmU Emax (human NMU1): 33.7±0.2 % hNmU Emax

Compound: NmU: endogenous peptide neuromedin U (FRVDEEFQSPFASQSRGYFLFRPRN-NH2; ends and bridges not checked; UniProt P48645 142-166, looked up)
- half-life after subcutaneous (s.c.) injection [1]: less than 5 min

Compound: X(C-Ahx -FL- Phe -Arg- Tic-R-Asn-Ahx-C) [NM13]
- NMU2 Emax at 10 μM as % hNmU Emax (human NMU2): 39.3±8.8 % hNmU Emax
- NMU1 Emax at 10 μM as % hNmU Emax (human NMU1): 60.4±13.8 % hNmU Emax

Compound: Pal-Aib -FL- α^MeF -Arg- Pro-R-N^MeN [NM33]
- NMU2 Emax at 10 μM as % hNmU Emax (human NMU2): 19.2±2.0 % hNmU Emax
- NMU1 Emax at 10 μM as % hNmU Emax (human NMU1): 20.6±1.9 % hNmU Emax

Compound: Pal-Aib -FL- N^MeF -Arg- Pro-R-N^MeN [NM35]
- NMU2 Emax at 10 μM as % hNmU Emax (human NMU2): 67.0±16.5 % hNmU Emax
- NMU1 Emax at 10 μM as % hNmU Emax (human NMU1): 22.9±3.8 % hNmU Emax

Compound: semaglutide
- plasma half-life [2]: 160 h

Compound: Pal-Aib -FL- Phe -Arg- Pro-R-Asn-Aib [NM6]
- NMU2 Emax at 10 μM as % hNmU Emax (human NMU2): 60.7±12.1 % hNmU Emax
- NMU1 Emax at 10 μM as % hNmU Emax (human NMU1): 40.6±2.2 % hNmU Emax

Compound: Pal-Aib -FL- α^MeF -Arg- Pro-R-N^MeN [NM36]
- NMU2 Emax at 10 μM as % hNmU Emax (human NMU2): 28.6±7.9 % hNmU Emax
- NMU1 Emax at 10 μM as % hNmU Emax (human NMU1): 15.9±6.6 % hNmU Emax

Compound: Pal-Aib -FL- Phe-N^MeR- Pro-R-N^MeN [NM31]
- NMU2 Emax at 10 μM as % hNmU Emax (human NMU2): 17.9±1.5 % hNmU Emax
- NMU1 Emax at 10 μM as % hNmU Emax (human NMU1): 13.8±2.0 % hNmU Emax

Compound: CCCCCCCCCCCCCCCCNC(=O)CNCC(=O)NC(C)(C)C(=O)N[C@@H](Cc1ccccc1)C(=O)N[C@@H](CC(C)C)C(=O)N[C@@H](Cc1ccccc1)C(=O)N[C@@H](CCCNC(=N)N)C(=O)N1CCC[C@H]1C(=O)N[C@@H](CCCNC(=N)N)C(=O)N[C@@H](CC(N)=O)C(N)=O [NM4A, Ida^NHPal-Aib -FL- Phe -Arg- Pro-R-Asn]
- water solubility (water solubility): limited water solubility
- body distribution [3]: highest content of NM4A was detected in the plasma
- plasma levels of LPA [4]: does not increase plasma levels of LPA

Compound: Pal-Aib -FL- N^MeF -Arg- Pro-R-N^MeN [NM32]
- NMU2 Emax at 10 μM as % hNmU Emax (human NMU2): 15.2±3.8 % hNmU Emax
- NMU1 Emax at 10 μM as % hNmU Emax (human NMU1): 19.1±1.2 % hNmU Emax

Compound: X(C-Ahx -FL- Phe -Arg- Oic-R-Asn-Ahx-C) [NM12]
- NMU2 Emax at 10 μM as % hNmU Emax (human NMU2): 70.0±6.0 % hNmU Emax
- NMU1 Emax at 10 μM as % hNmU Emax (human NMU1): 30.00±6.0 % hNmU Emax
